Test results: ChEMBL document CHEMBL4052644, “Synthesis of novel benzylidene analogues of betulinic acid as potent cytotoxic agents” (Eur J Med Chem, 2017)
pIC50: −log10 of the molar value.

What was measured:
MCF7 [1] = assay: Cytotoxicity against human MCF7 cells assessed as reduction in cell viability after 48 hrs by SRB assay; assay type: functional, cell-based; details: MCF7, 48 h
Method in brief: (§1)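 SRB assay. Compounds active at 10 µM in the primary screen were retested at 1, 2.5 and 5 µM, and IC50 was calculated from these concentrations. The normal breast epithelial line fR2 was tested alongside the cancer lines.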

[2] = Cytotoxicity against human FR2 cells assessed as reduction in cell viability after 48 hrs by SRB assay; assay type: cell-based; details: FR2, 48 h; method in brief: as §1
[3] = Selectivity index, ratio of IC50 for human FR2 cells to IC50 for human PC3 cells; assay type: functional
Method in brief: (§2)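 Selectivity index is the IC50 in normal breast epithelial fR2 cells divided by the IC50 in each cancer line. All IC50 values come from the SRB assay.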

HCT-116 [4] = assay: Growth inhibition of human HCT116 cells at 10 uM after 48 hrs by SRB assay relative to control; assay type: functional; details: HCT-116, 48 h, read-out: GI
Method in brief: (§3)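 Primary SRB screen of every compound at a single concentration of 10 µM. Growth inhibition is expressed relative to control.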

PC-3 [5] = assay: Growth inhibition of human PC3 cells at 10 uM after 48 hrs by SRB assay relative to control; assay type: functional; details: PC-3, 48 h, read-out: GI; method in brief: as §3
A549 [6] = assay: Growth inhibition of human A549 cells at 10 uM after 48 hrs by SRB assay relative to control; assay type: functional; details: A549, 48 h, read-out: GI; method in brief: as §3
MCF7 [7] = assay: Growth inhibition of human MCF7 cells at 10 uM after 48 hrs by SRB assay relative to control; assay type: functional; details: MCF7, 48 h, read-out: GI; method in brief: as §3
[8] = Selectivity index, ratio of IC50 for human FR2 cells to IC50 for human A549 cells; assay type: functional; method in brief: as §2
A549 [9] = assay: Cytotoxicity against human A549 cells assessed as reduction in cell viability after 48 hrs by SRB assay; assay type: functional, cell-based; details: A549, 48 h; method in brief: as §1
MIA PaCa-2 [10] = assay: Growth inhibition of human MIAPaCa2 at 10 uM after 48 hrs by SRB assay relative to control; assay type: functional; details: MIA PaCa-2, 48 h, read-out: GI; method in brief: as §3
[11] = Selectivity index, ratio of IC50 for human FR2 cells to IC50 for human MIAPaCa2 cells; assay type: functional; method in brief: as §2
[12] = Selectivity index, ratio of IC50 for human FR2 cells to IC50 for human MCF7 cells; assay type: functional; method in brief: as §2
HCT-116 [13] = assay: Cytotoxicity against human HCT116 cells assessed as reduction in cell viability after 48 hrs by SRB assay; assay type: functional, cell-based; details: HCT-116, 48 h; method in brief: as §1
[14] = Selectivity index, ratio of IC50 for human FR2 cells to IC50 for human HCT116 cells; assay type: functional; method in brief: as §2
PC-3 [15] = assay: Cytotoxicity against human PC3 cells assessed as reduction in cell viability after 48 hrs by SRB assay; assay type: functional, cell-based; details: PC-3, 48 h; method in brief: as §1
MIA PaCa-2 [16] = assay: Cytotoxicity against human MIAPaCa2 cells assessed as reduction in cell viability after 48 hrs by SRB assay; assay type: functional, cell-based; details: MIA PaCa-2, 48 h; method in brief: as §1

| Compound | pIC50 (MCF7 [1]) | pIC50 [2] | Ratio IC50 [3] | inhibition of growth at 10 µM (HCT-116 [4]) [%] | inhibition of growth at 10 µM (PC-3 [5]) [%] | inhibition of growth at 10 µM (A549 [6]) [%] | inhibition of growth at 10 µM (MCF7 [7]) [%] | Ratio IC50 [8] | pIC50 (A549 [9]) | inhibition of growth at 10 µM (MIA PaCa-2 [10]) [%] | Ratio IC50 [11] | Ratio IC50 [12] | pIC50 (HCT-116 [13]) | Ratio IC50 [14] | pIC50 (PC-3 [15]) | pIC50 (MIA PaCa-2 [16]) |
| --- | --- | --- | --- | --- | --- | --- | --- | --- | --- | --- | --- | --- | --- | --- | --- | --- |
| C=C(C)[C@@H]1CC[C@]2(C(=O)O)CC[C@]3(C)[C@H](CC[C@@H]4[C@@]5(C)C/C(=C\c6ccsc6)C(=O)C(C)(C)[C@@H]5CC[C@]43C)[C@@H]12 | 5.54 | 4.68 | 3.095 | 91 | 82 | 95 | 92 | 5.317 | 5.41 | 76 | 3.913 | 7.151 | 5.29 | 4.066 | 5.17 | 5.28 |
| C=C(C)[C@@H]1CC[C@]2(C(=O)O)CC[C@]3(C)[C@H](CC[C@@H]4[C@@]5(C)C/C(=C\c6cccc(Br)c6)[C@H](O)C(C)(C)[C@@H]5CC[C@]43C)[C@@H]12 | 5.09 | 4.82 | 2.72 | 46 | 59 | 90 | 65 | 4.16 | 5.44 | 22 | 1.041 | 1.86 | < 5.00 | – | 5.26 | 4.84 |
| C=C(C)[C@@H]1CC[C@]2(C(=O)O)CC[C@]3(C)[C@H](CC[C@@H]4[C@@]5(C)C/C(=C\c6ccc(OC)cc6)[C@H](O)C(C)(C)[C@@H]5CC[C@]43C)[C@@H]12 | 5.16 | 4.67 | 2.914 | 63 | 52 | 54 | 69 | 5.016 | 5.37 | 67 | 3.37 | 3.126 | 5.31 | 4.402 | 5.13 | 5.19 |
| C=C(C)[C@@H]1CC[C@]2(C(=O)O)CC[C@]3(C)[C@H](CC[C@@H]4[C@@]5(C)C/C(=C\c6ccc(OC)cc6)C(=O)C(C)(C)[C@@H]5CC[C@]43C)[C@@H]12 | 5.17 | 4.62 | 3.522 | 69 | 81 | 94 | 88 | 4.696 | 5.29 | 71 | 3.387 | 3.522 | 5.27 | 4.435 | 5.17 | 5.15 |
| C=C(C)[C@@H]1CC[C@]2(C(=O)O)CC[C@]3(C)[C@H](CC[C@@H]4[C@@]5(C)C/C(=C\c6cccnc6)C(=O)C(C)(C)[C@@H]5CC[C@]43C)[C@@H]12 | 5.59 | 4.00 | 15.15 | 96 | 67 | 94 | 97 | 32.25 | 5.51 | 97 | 20.4 | 38.46 | 5.71 | 50.76 | 5.18 | 5.31 |
| C=C(C)[C@@H]1CC[C@]2(C(=O)O)CC[C@]3(C)[C@H](CC[C@@H]4[C@@]5(C)C/C(=C\c6ccc([N+](=O)[O-])cc6)C(=O)C(C)(C)[C@@H]5CC[C@]43C)[C@@H]12 | 5.51 | 4.85 | – | 75 | 37 | 82 | 83 | 9.353 | 5.82 | 61 | 2.158 | 4.525 | 5.85 | 10.02 | < 5.00 | 5.19 |
| C=C(C)[C@@H]1CC[C@]2(C(=O)O)CC[C@]3(C)[C@H](CC[C@@H]4[C@@]5(C)C/C(=C\c6cccc([N+](=O)[O-])c6)[C@H](O)C(C)(C)[C@@H]5CC[C@]43C)[C@@H]12 | 5.35 | 4.92 | 2.941 | 88 | 80 | 92 | 77 | 9.88 | 5.91 | 80 | 1.8 | 2.68 | 5.41 | 3.092 | 5.39 | 5.17 |
| C=C(C)[C@@H]1CC[C@]2(C(=O)O)CC[C@]3(C)[C@H](CC[C@@H]4[C@@]5(C)C/C(=C\c6ccc(F)cc6)C(=O)C(C)(C)[C@@H]5CC[C@]43C)[C@@H]12 | 5.36 | 4.15 | 11.1 | 99 | 95 | 92 | 95 | 27.33 | 5.59 | 96 | 13.15 | 16.15 | 5.44 | 19.73 | 5.19 | 5.27 |
| C=C(C)[C@@H]1CC[C@]2(C(=O)O)CC[C@]3(C)[C@H](CC[C@@H]4[C@@]5(C)C/C(=C\c6ccc(F)c(Br)c6)C(=O)C(C)(C)[C@@H]5CC[C@]43C)[C@@H]12 | 5.15 | 4.33 | 5.881 | 89 | 71 | 89 | 85 | 12.09 | 5.41 | 82 | 6.836 | 6.671 | 5.24 | 8.132 | 5.10 | 5.16 |
| C=C(C)[C@@H]1CC[C@]2(C(=O)O)CC[C@]3(C)[C@H](CC[C@@H]4[C@@]5(C)C/C(=C\c6ccc(F)cc6)[C@H](O)C(C)(C)[C@@H]5CC[C@]43C)[C@@H]12 | 5.93 | 4.84 | – | 67 | 48 | 59 | 77 | 3.6 | 5.40 | 78 | 8.702 | 12.22 | 5.82 | 9.62 | < 5.00 | 5.92 |
| C=C(C)[C@@H]1CC[C@]2(C(=O)O)CC[C@]3(C)[C@H](CC[C@@H]4[C@@]5(C)C/C(=C\c6ccccc6Br)[C@H](O)C(C)(C)[C@@H]5CC[C@]43C)[C@@H]12 | 5.09 | 4.66 | – | 43 | 19 | 47 | 57 | – | < 5.00 | 49 | 2.257 | 2.642 | < 5.00 | – | < 5.00 | 5.02 |
| C=C(C)[C@@H]1CC[C@]2(C(=O)O)CC[C@]3(C)[C@H](CC[C@@H]4[C@@]5(C)C/C(=C\c6ccc(Br)cc6)[C@H](O)C(C)(C)[C@@H]5CC[C@]43C)[C@@H]12 | 5.09 | 4.45 | 4.3 | 66 | 48 | 80 | 64 | 19.63 | 5.74 | 48 | – | 4.36 | 5.24 | 6.2 | 5.09 | < 5.00 |
| C=C(C)[C@@H]1CC[C@]2(C(=O)O)CC[C@]3(C)[C@H](CC[C@@H]4[C@@]5(C)C/C(=C\c6cccc7ccccc67)[C@H](O)C(C)(C)[C@@H]5CC[C@]43C)[C@@H]12 | 5.12 | 5.00 | – | 55 | 36 | 36 | 64 | – | < 5.00 | 62 | 1.416 | 1.338 | 5.44 | 2.788 | < 5.00 | 5.15 |
